The record followed here is ChEMBL document CHEMBL3352219, “Triterpenes from Alisma orientalis act as androgen receptor agonists, progesterone receptor antagonists, and glucocorticoid receptor antagonists” (Bioorg Med Chem Lett, 2014).

The test system of one data set is HepG2. Briefly: Cytotoxicity against human HepG2 cells. The format is cell-based.
In data set [1] the target is T1, Androgen receptor (Homo sapiens) (UniProt P10275).
T1 sequence (whole entry): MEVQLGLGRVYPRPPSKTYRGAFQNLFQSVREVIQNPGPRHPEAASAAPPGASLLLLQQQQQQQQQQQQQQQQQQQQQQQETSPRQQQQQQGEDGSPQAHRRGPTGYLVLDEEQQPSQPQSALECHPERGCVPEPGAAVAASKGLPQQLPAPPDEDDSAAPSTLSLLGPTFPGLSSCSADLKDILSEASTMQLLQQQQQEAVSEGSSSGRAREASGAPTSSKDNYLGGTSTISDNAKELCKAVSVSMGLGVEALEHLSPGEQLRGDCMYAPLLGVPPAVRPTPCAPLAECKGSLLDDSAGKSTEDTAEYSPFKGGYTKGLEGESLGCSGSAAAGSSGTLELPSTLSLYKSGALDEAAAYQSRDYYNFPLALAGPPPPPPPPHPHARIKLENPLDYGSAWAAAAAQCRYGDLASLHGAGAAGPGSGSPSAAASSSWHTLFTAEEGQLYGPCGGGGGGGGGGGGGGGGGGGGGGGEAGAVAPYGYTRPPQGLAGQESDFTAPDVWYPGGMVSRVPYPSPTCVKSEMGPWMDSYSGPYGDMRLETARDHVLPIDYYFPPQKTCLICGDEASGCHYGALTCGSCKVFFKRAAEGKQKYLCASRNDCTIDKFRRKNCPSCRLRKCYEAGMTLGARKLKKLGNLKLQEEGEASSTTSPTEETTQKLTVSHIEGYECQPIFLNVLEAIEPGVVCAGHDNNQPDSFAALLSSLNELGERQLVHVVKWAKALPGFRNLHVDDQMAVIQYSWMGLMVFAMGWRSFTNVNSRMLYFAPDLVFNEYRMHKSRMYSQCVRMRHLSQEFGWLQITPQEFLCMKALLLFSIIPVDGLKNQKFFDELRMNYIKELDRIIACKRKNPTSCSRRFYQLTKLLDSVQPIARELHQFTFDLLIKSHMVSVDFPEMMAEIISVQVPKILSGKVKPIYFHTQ
Kind of data set: Agonist activity at androgen receptor (unknown origin) expressed in human HepG2 cells assessed as relative luciferase activity at 1 uM by MMTV promoter-driven luciferase reporter gene assay relative to untreated vehicle control. The format is cell-based. The method, boiled down:
(§1)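 HepG2 in phenol red-free DMEM with 10% charcoal-stripped FBS, plated in triplicate at 1 × 10^5 cells/well. After 24 h, transfected with 2 µg wild-type AR expression plasmid (pCMV-AR), 6 µg pMMTV-luc reporter and 1 µg β-galactosidase plasmid. Treated 24 h, then lysed. Luciferase normalized to β-gal and expressed relative to DMSO vehicle (=1).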

Data set [2] has as its target T1, Androgen receptor (Homo sapiens). Briefly: Agonist activity at androgen receptor (unknown origin) expressed in human HepG2 cells assessed as relative luciferase activity at 100 nM by MMTV promoter-driven luciferase reporter gene assay relative to untreated vehicle control. The format is cell-based. The method in brief: as §1
In data set [3] the target is T2, Progesterone receptor (Homo sapiens) (UniProt P06401).
T2 sequence (whole entry): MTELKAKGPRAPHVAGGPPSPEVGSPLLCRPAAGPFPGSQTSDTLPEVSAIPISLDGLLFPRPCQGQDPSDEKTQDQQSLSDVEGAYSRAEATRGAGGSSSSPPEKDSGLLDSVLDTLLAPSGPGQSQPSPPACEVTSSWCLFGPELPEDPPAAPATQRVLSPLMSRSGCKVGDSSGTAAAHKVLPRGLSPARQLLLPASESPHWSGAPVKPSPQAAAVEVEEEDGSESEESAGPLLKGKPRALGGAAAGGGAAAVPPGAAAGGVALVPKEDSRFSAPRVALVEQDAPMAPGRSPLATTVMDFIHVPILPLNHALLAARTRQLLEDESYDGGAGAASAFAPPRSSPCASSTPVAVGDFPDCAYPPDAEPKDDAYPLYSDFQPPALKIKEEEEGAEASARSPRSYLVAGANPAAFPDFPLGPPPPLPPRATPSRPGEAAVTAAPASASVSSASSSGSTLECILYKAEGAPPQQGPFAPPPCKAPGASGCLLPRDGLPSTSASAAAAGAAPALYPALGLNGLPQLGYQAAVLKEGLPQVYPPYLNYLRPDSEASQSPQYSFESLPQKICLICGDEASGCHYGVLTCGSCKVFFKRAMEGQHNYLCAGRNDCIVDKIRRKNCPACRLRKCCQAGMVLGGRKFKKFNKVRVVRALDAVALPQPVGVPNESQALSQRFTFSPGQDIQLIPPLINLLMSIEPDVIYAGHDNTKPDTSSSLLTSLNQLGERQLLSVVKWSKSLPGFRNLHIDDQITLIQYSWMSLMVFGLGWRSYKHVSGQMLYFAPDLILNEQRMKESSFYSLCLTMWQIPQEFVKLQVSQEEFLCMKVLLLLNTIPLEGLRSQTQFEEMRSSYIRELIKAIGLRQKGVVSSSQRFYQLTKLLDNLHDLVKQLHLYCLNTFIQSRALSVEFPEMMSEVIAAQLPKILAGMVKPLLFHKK
Briefly: Agonist activity at progesterone receptor (unknown origin) expressed in human HepG2 cells assessed as relative luciferase activity at 20 uM by MMTV promoter-driven luciferase reporter gene assay relative to progesterone. The data set is classed as cell-based.

Data set [4] has as its target T2, Progesterone receptor (Homo sapiens). Kind of data set: Antagonist activity at progesterone receptor (unknown origin) expressed in human HepG2 cells assessed as reduction in progesterone-induced response at 10 uM by MMTV promoter-driven luciferase reporter gene assay. The data set is classed as cell-based. The method in brief:
(§2)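 Triplicate HepG2 wells in phenol red-free, charcoal-stripped serum medium. Cotransfected with 2 µg pCMV-PR, 6 µg pMMTV-luc and 1 µg β-gal plasmid. Compound added with 10 nM progesterone for 24 h. Lysate luminescence normalized to β-galactosidase and expressed relative to progesterone alone (=1).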

Data set [5] shares this target. Kind of data set: Antagonist activity at progesterone receptor (unknown origin) expressed in human HepG2 cells assessed as reduction in progesterone-induced response at 1 uM by MMTV promoter-driven luciferase reporter gene assay. The format is cell-based. The method, boiled down:
as §2

Data set [6] has the same target. Briefly: Antagonist activity at progesterone receptor (unknown origin) expressed in human HepG2 cells assessed as reduction in progesterone-induced response at 100 nM by MMTV promoter-driven luciferase reporter gene assay. The format is cell-based. The method, boiled down: as §2
Data set [7] has as its target T3, Glucocorticoid receptor (Homo sapiens) (UniProt P04150).
T3 sequence (whole entry): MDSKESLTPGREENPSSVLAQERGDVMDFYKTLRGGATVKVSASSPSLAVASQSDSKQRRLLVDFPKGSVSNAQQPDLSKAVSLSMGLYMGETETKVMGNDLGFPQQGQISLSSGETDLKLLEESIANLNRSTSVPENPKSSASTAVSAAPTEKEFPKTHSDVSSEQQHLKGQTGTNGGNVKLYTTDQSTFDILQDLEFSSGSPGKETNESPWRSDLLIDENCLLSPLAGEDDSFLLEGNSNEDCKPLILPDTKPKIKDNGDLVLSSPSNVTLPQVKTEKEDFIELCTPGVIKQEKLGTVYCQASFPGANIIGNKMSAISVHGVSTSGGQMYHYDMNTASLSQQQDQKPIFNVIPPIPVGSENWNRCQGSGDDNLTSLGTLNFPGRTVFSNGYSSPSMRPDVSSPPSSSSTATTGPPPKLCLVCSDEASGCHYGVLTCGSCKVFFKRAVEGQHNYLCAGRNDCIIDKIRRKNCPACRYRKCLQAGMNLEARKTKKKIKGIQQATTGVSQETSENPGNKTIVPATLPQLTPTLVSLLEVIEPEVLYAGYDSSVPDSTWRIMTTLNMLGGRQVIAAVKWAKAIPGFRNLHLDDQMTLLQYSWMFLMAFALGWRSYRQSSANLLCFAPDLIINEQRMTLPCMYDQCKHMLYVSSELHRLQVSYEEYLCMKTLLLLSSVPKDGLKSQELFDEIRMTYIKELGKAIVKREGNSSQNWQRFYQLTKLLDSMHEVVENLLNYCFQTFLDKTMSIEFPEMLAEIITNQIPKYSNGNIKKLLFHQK
Briefly: Antagonist activity at glucocorticoid receptor (unknown origin) expressed in human HepG2 cells assessed as reduction in dexamethasone-induced response at 10 uM by MMTV promoter-driven luciferase reporter gene assay. The data set is classed as cell-based. The note with it: in the assay text read “GRE promoter-driven” for “MMTV promoter-driven”. The method in brief:
(§3)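 HepG2 in phenol red-free DMEM with charcoal-stripped FBS, triplicate wells. Transfected with 2 µg pCMV-GR, 6 µg pGRE-luc reporter and 1 µg β-gal control. Compound co-treated with 5 nM dexamethasone for 24 h. Luciferase/β-galactosidase ratio expressed relative to dexamethasone alone (=1).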

The target in data set [8] is T3, Glucocorticoid receptor (Homo sapiens). Kind of data set: Antagonist activity at glucocorticoid receptor (unknown origin) expressed in human HepG2 cells assessed as reduction in dexamethasone-induced response at 1 uM by MMTV promoter-driven luciferase reporter gene assay. The format is cell-based. The note with it: in the assay text read “GRE promoter-driven” for “MMTV promoter-driven”. The method in brief: as §3

The target is the same in data set [9]. Briefly: Antagonist activity at glucocorticoid receptor (unknown origin) expressed in human HepG2 cells assessed as reduction in dexamethasone-induced response at 100 nM by MMTV promoter-driven luciferase reporter gene assay. The data set is classed as cell-based. The following applies: in the assay text read “GRE promoter-driven” for “MMTV promoter-driven”. The method, boiled down: as §3

Data set [10] has the same target. Briefly: Agonist activity at glucocorticoid receptor (unknown origin) expressed in human HepG2 cells assessed as relative luciferase activity at 20 uM by GRE promoter-driven luciferase reporter gene assay relative to dexamethasone.

Active and inactive are the calls of the source. The rule behind the calls is not given here.

Turning to `CC(=O)O[C@@H](C[C@@H](C)C1=C2[C@H](O)[C@H](O)[C@H]3[C@@]4(C)CCC(=O)C(C)(C)[C@@H]4CC[C@]3(C)[C@@]2(C)CC1=O)[C@H]1OC1(C)C`, the Activity result with HepG2 is given as “Non-toxic”. Also, the outcome in [1], in [2], in [3] and in [10] was inactive. Moreover, the Activity (% of progesterone control) is 64% in data set [4] and 71% in data set [5]. For the same compound, the inhibition result in [6] and in data set [9] was “inactive” in each case. The Activity (% of dexamethasone control) in data set [7] was determined as 30%; in [8], 56%.

As to `CC(=O)O[C@@H](C[C@@H](C)C1=C2C[C@H](O)[C@H]3[C@@]4(C)CCC(=O)C(C)(C)[C@@H]4CC[C@]3(C)[C@@]2(C)CC1)[C@@H](O)C(C)(C)O`, in the data set with HepG2, the Activity entry was “Non-toxic”. For the same compound, the outcome in data set [1], in [2], in [3] and in data set [10] was inactive. Further, the values for the Activity (% of progesterone control) in [4] and in data set [5] were 66% and 82%, respectively. For the same compound, the inhibition result in data set [6] and in [9] was “Active” each time. The Activity (% of dexamethasone control) in data set [7] was found to be 39%; in data set [8], 56%.

For the compound `C[C@H](C[C@H](O)[C@H]1OC1(C)C)C1=C2C[C@H](O)[C@H]3[C@@]4(C)CCC(=O)C(C)(C)[C@@H]4CC[C@]3(C)[C@@]2(C)CC1` [ALISOL B], in the data set on HepG2, the Activity result was “Toxic”.
